Assay results from paper PMC5267326 (Chemical Science, 2015).

What was measured:
[1] = tested on: FGF2 binding to cell surface heparan sulfate (wild-type CHO cells); experiment: Inhibition of FGF2 binding to cell surface HS on wild-type CHO cells; settings: for IC50: read-out: IC50 against FGF2 binding, biotinylated FGF2 2.5 nM, on ice, mean ± SD of n = 3–4; for inhibition of FGF2 binding (in words): up to 100 μM
Procedure, shortened: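 Wild-type CHO cells grown to confluence in F12/10% FBS, lifted enzyme-free and washed in PBS. Pre-incubated with test compound in PBS/0.1% BSA for 10 min on ice. Biotinylated FGF2 (2.5 nM) added for 30 min on ice. After washing, detected with streptavidin-PE-Cy5 or streptavidin-Cy5 by flow cytometry as geometric mean fluorescence. Expressed as % of binding without compound and plotted against concentration.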

[2] = tested on: soluble RAGE (sRAGE) binding to cell surface HS; experiment: Inhibition of sRAGE binding to cell surface HS on CHO cells; settings: for sRAGE binding inhibition at 10 μM (in words): 10 μM compound, cell surface HS
Procedure, shortened: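 CHO cells lifted enzyme-free and washed in PBS. Test compound at 10 μM pre-incubated in PBS/0.1% BSA for 10 min on ice. Biotinylated sRAGE (2 μg mL−1) added for 1 h on ice. After washing, bound protein detected with streptavidin-PE-Cy5 or streptavidin-Cy5 by flow cytometry as geometric mean fluorescence. Reported relative to no-compound binding, means ± SD.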

[3] = cited from earlier work
[4] = In vivo neutralization of fondaparinux in mice; settings: fondaparinux 0.5 mg kg^–1 s.c., 16 mg kg^–1 i.v.
Procedure, shortened: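 Wild-type mice (8 weeks, ~20–30 g), n = 3 per group. Baseline tail bleed 30 min before dosing. Fondaparinux 0.5 mg kg−1 in PBS given s.c. After 10 min, tail-vein i.v. dosing of test compound (16 mg kg−1, DMSO–water), DMSO–H2O vehicle or protamine (16 mg kg−1, PBS). Blood drawn 5 min later into 3.2% citrate. Plasma anti-FXa colorimetric assay (405 nm) read against a calibration curve. Means ± SD.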

Row | Compound | IC50 [1] | sRAGE binding inhibition at 10 μM (in words) [2] | other results
1 | COc1cc(C)nc2ccc(NC(=O)Nc3ccc4nc(C)cc(OC)c4c3)cc12 [Methoxy surfen (5), 1,3-bis(4-methoxy-2-methyl-quinolin-6-yl)urea] | > 100 µM |  | 
2 | Cc1ccc2cc(NC(=O)Nc3ccc4nc(C)ccc4c3)ccc2n1 [Deaminated surfen (6), 1,3-Bis(2-methylquinolin-6-yl)urea] | > 100 µM | no inhibitory activity | 
3 | Nc1ccnc2ccccc12 [4-aminoquinoline] |  |  | pKa of the protonated form [3]: ~8.5
4 | Cc1cc(N)c2cc(NC(N)=O)ccc2n1 [Hemisurfen (2), 4-Amino-2-methyl-6-quinolyl-urea] | > 100 µM | no inhibitory activity | inhibition of FGF2 binding (in words) [1]: did not inhibit
5 | Cc1cc(N)c2cc(NC(=S)Nc3ccc4nc(C)cc(N)c4c3)ccc2n1 [Thio surfen (4), N,N′-bis-(4-amino-2-methyl-6-quinolyl)-thiourea] | 8 ± 0.2 µM |  | 
6 | protamine |  |  | neutralizing fondaparinux in vivo (in words) [4]: ineffective
7 | CC(=O)Nc1ccc2nc(C)cc(N)c2c1 [Acetyl-hemisurfen (3), 6-acetamido-4-aminoquinaldine] | > 100 µM | no inhibitory activity | inhibition of FGF2 binding (in words) [1]: did not inhibit; IC50 ([2]; read-out: IC50 inhibition of sRAGE binding to HS, CHO cells, biotinylated sRAGE 2 μg mL^–1): > 100 µM
